Experimental data reported in ChEMBL document CHEMBL1141034, “Optimization of the in vitro and in vivo properties of a novel series of 2,4,5-trisubstituted imidazoles as potent cholecystokinin-2 (CCK2) antagonists” (J Med Chem, 2005).
Activity calls are given as the source filed them. The calls are words filed in the database; no cut-off is given here.

Assays:
[1] = target: T1, Gastrin/cholecystokinin type B receptor (Mus musculus, UniProt P56481); assay: Concentration required to inhibit the binding of 20 pM [125I]-BH-CCK-8S radioligand to mouse cortical membrane CCK2 receptor
T1 sequence (P56481 whole entry): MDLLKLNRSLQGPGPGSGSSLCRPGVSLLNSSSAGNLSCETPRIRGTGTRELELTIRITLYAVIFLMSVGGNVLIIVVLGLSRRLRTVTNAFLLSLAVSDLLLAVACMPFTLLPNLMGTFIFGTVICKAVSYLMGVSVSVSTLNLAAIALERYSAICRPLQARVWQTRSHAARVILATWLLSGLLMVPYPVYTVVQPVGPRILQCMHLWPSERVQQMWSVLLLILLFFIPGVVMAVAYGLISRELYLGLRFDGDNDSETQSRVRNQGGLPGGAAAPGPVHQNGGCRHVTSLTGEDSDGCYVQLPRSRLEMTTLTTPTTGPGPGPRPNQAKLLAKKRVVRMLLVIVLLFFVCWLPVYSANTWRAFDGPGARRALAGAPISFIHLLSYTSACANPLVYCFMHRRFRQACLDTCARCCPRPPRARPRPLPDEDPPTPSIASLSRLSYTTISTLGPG
In short: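 Mouse cerebral cortex homogenates. Competition with 20 pM [125I]BH-CCK-8S for CCK2 sites, reported as pKI. At least three separate experiments give ± SEM. Where only two experiments were run, no error is given (approximate SEM 0.1 log units).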

[2] = target: T2, Cholecystokinin receptor type A (Cavia porcellus, UniProt Q63931); assay: Concentration required to inhibit the binding of 20 pM [125I]BH-CCK-8S radioligand to guinea pig pancreas CCK1 receptor
T2 sequence (Q63931 whole entry): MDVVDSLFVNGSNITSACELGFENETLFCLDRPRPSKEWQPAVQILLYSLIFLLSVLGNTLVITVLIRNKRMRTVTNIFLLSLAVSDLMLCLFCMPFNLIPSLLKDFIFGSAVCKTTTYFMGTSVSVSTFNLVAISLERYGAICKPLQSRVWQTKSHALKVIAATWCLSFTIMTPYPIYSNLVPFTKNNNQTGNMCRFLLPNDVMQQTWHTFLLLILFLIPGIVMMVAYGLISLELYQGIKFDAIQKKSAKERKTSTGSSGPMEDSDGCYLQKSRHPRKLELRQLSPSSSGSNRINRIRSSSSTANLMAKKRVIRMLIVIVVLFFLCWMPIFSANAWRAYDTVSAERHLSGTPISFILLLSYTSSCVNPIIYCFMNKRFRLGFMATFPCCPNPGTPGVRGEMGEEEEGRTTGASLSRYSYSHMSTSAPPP
In short: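 CCK1 sites on guinea pig pancreatic cells. Competition with 20 pM [125I]BH-CCK-8S, reported as pKI. At least three separate experiments give ± SEM. Where only two experiments were run, no error is given (approximate SEM 0.1 log units).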

[3] = target: T3, Gastrin/cholecystokinin type B receptor (Canis lupus familiaris) (UniProt P30552); assay: Percent inhibition (i.v., 3.0 mg/Kg) against dog CCK2 receptor
T3 sequence (whole entry): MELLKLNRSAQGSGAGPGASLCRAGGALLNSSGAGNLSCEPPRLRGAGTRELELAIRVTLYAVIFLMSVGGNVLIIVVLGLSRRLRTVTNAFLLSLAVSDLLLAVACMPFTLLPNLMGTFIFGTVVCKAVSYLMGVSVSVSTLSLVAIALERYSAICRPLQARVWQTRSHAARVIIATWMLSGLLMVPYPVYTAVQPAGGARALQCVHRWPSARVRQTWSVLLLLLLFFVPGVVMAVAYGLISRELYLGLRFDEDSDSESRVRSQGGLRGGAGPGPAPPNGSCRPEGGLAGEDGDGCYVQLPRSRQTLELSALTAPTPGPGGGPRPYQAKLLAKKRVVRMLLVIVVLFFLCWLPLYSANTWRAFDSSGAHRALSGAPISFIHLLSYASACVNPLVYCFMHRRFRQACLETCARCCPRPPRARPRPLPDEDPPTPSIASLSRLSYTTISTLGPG
In short: (§1)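 Conscious dogs given a bolus iv or intraduodenally during pentagastrin-stimulated acid secretion. Result is the peak percentage inhibition of acid output in the first four collection periods (1 h) after dosing, ± SEM, with the number of replicates stated.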

[4] = Lipophilicity was measured in octanol/buffer (pH 7.4); type: physicochemical
In short: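 log D from partition between octanol and buffer at pH 7.4, given ± error.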

[5] = target: T4, Gastrin/cholecystokinin type B receptor (Canis lupus familiaris, UniProt P30552); assay: Concentration required to inhibit the binding of [125I]-BH-CCK-8S radioligand to canine gastric mucosa CCK2 receptor
T4 sequence (P30552 whole entry): T3 sequence (whole entry)
In short: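 Canine gastric mucosa. Competition with [125I]BH-CCK-8S for CCK2 binding sites, reported as pIC50 ± SEM.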

[6] = target: T5, Gastrin/cholecystokinin type B receptor (Rattus norvegicus) (UniProt P30553); assay: Antagonist activity against CCK2 receptor estimated from single shifts of pentagastrin concentration-effect curves in the isolated rat stomach; […]; type: functional, tissue-based
T5 sequence (whole entry): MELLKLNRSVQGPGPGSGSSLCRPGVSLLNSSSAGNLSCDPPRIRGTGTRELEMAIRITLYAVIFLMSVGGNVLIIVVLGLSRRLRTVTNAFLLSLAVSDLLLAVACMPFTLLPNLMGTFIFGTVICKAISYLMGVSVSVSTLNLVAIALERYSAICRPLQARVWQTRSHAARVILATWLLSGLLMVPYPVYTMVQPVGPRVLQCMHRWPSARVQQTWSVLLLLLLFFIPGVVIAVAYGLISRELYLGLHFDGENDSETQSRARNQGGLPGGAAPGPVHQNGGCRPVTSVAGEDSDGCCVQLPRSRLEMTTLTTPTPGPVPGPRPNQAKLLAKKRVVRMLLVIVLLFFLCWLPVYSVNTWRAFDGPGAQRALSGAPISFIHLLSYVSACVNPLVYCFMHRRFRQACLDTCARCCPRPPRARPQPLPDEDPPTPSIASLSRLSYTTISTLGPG

[7] = target: T6, Gastrin/cholecystokinin type B receptor (Rattus norvegicus, UniProt P30553); assay: Antagonist activity against CCK2 receptor estimated from single shifts of pentagastrin concentration-effect curves in the isolated rat stomach; type: functional, tissue-based; details: read-out: pA2 (converted)
T6 sequence (P30553 whole entry): T5 sequence (whole entry)

[8] = target: T3, Gastrin/cholecystokinin type B receptor (Canis lupus familiaris); assay: Percent inhibition (i.v., 1.0 mg/Kg) against dog CCK2 receptor; in short: as §1
[9] = target: T3, Gastrin/cholecystokinin type B receptor (Canis lupus familiaris); assay: Percent inhibition (i.d., 10.0 mg/Kg) against dog CCK2 receptor; in short: as §1

Row | Ki [1] [nM] | Ki [2] [nM] | Compound | also measured
1 | 141 | > 10000 | Cc1cccc(C)c1-c1nc(C(=O)Nc2cccc(C(=O)O)c2)c(CCC23CC4CC(CC(C4)C2)C3)[nH]1 | –
2 | 3.31 | – | Cc1ccc(NC(=O)c2[nH]c(C3(C)CCCCC3)nc2CCC23CC4CC(CC(C4)C2)C3)cc1C(=O)O | inhibition [3]: 54%; logD [4]: 4.91; IC50 [5]: 11.2 nM
3 | 617 | 295 | Cc1ccccc1-c1nc(C(=O)Nc2cccc(C(=O)O)c2)c(CCC2CCCCC2)[nH]1 | –
4 | – | – | O=C(O)c1cccc(NC(=O)c2[nH]c(C3CCCCCCCCCCC3)nc2CCC23CC4CC(CC(C4)C2)C3)c1 | pA2 [6]: inactive
5 | 3.02 | 123 | Cc1cc(C)c(-c2nc(C(=O)Nc3ccc(C)c(C(=O)O)c3)c(CCC34CC5CC(CC(C5)C3)C4)[nH]2)c(C)c1 | inhibition [3]: 76%; logD [4]: 4.9; IC50 [5]: 39.8 nM; Kb [7]: 3.31 nM
6 | 20.4 | 324 | O=C(O)c1cccc(NC(=O)c2[nH]c(C34CCC(CC3)CC4)nc2CCC23CC4CC(CC(C4)C2)C3)c1 | –
7 | > 100000 | – | Cc1cccc(NC(=O)c2[nH]c(-c3ccccc3C)nc2CCC23CC4CC(CC(C4)C2)C3)c1 | –
8 | 27.5 | 776 | O=C(O)c1cccc(NC(=O)c2nc(C34CCC(CC3)CC4)[nH]c2COC23CC4CC(CC(C4)C2)C3)c1 | –
9 | – | 2190 | Cc1ccccc1-c1cc(C(=O)Nc2cccc(C(=O)O)c2)c(CCC23CC4CC(CC(C4)C2)C3)[nH]1 | pA2 [6]: inactive
10 | – | 126 | O=C(O)c1cccc(NC(=O)c2[nH]c(C3CCCCCC3)nc2CCC23CC4CC(CC(C4)C2)C3)c1 | –
11 | – | 2510 | O=C(O)c1cccc(NC(=O)c2[nH]c(-c3ccc4ccccc4c3)nc2CC2CCCCCC2)c1 | pA2 [6]: inactive
12 | – | 617 | Cc1ccc(-c2nc(C(=O)Nc3cccc(C(=O)O)c3)c(CCC34CC5CC(CC(C5)C3)C4)[nH]2)c(C)c1 | –
13 | – | 661 | Cc1ccccc1-c1nc(C(=O)Nc2cccc(C(=O)O)c2)c(CCC23CC4CC(CC(C4)C2)C3)[nH]1 | –
14 | > 100000 | – | COC(=O)c1cccc(NC(=O)c2[nH]c(-c3ccccc3C)nc2CCC23CC4CC(CC(C4)C2)C3)c1 | –
15 | – | 1120 | CCCc1nc(C(=O)Nc2cccc(C(=O)O)c2)c(CCC23CC4CC(CC(C4)C2)C3)[nH]1 | –
16 | – | 2340 | O=C(O)c1cccc(NC(=O)c2[nH]c(C3CC3)nc2CCC23CC4CC(CC(C4)C2)C3)c1 | –
17 | – | 562 | Cc1ccccc1-c1nc(C(=O)Nc2ccc(F)c(C(=O)O)c2)c(CCC23CC4CC(CC(C4)C2)C3)[nH]1 | –
18 | – | 2090 | O=C(O)c1cccc(NC(=O)c2cc(-c3ccccc3)[nH]c2CCC23CC4CC(CC(C4)C2)C3)c1 | pA2 [6]: inactive

Row | Ki [1] [nM] | Ki [2] [nM] | Compound | also measured
19 | – | – | COc1ccc(NC(=O)c2[nH]c(-c3ccccc3C)nc2CCC23CC4CC(CC(C4)C2)C3)cc1C(=O)O | pA2 [6]: inactive
20 | 39.8 | 525 | O=C(O)c1cccc(NC(=O)c2[nH]c(C3CCCC3)nc2CCC23CC4CC(CC(C4)C2)C3)c1 | –
21 | – | 1450 | CC(C)c1nc(C(=O)Nc2cccc(C(=O)O)c2)c(CCC23CC4CC(CC(C4)C2)C3)[nH]1 | –
22 | – | 575 | O=C(O)c1cccc(NC(=O)c2[nH]c(C3CCCCC3)nc2CCC23CC4CC(CC(C4)C2)C3)c1 | logD [4]: 4.12; IC50 [5]: 29.5 nM; inhibition [8]: 40%; inhibition [9]: 46%
23 | – | 417 | Cc1ccc(NC(=O)c2nc(-c3ccccc3C)[nH]c2CCC23CC4CC(CC(C4)C2)C3)cc1C(=O)O | Kb [7]: 33.1 nM
24 | 26.9 | 724 | Cc1cc(C)c(-c2nc(C(=O)Nc3cccc(C(=O)O)c3)c(CCC34CC5CC(CC(C5)C3)C4)[nH]2)c(C)c1 | –
25 | 11200 | – | CNc1cccc(NC(=O)c2[nH]c(-c3ccccc3C)nc2CCC23CC4CC(CC(C4)C2)C3)c1 | –
26 | – | 794 | Cc1ccccc1-c1nc(CCC23CC4CC(CC(C4)C2)C3)c(C(=O)Nc2ccc(N(C)C)c(C(=O)O)c2)[nH]1 | –
27 | – | – | Cc1ccccc1-c1nc(C(=O)Nc2cccc(C(=O)O)c2)c(CC23CC4CC(CC(C4)C2)C3)[nH]1 | pA2 [6]: inactive
28 | – | 2880 | CC(C)(C)c1nc(C(=O)Nc2cccc(C(=O)O)c2)c(CCC23CC4CC(CC(C4)C2)C3)[nH]1 | –
29 | – | 562 | CC1(c2nc(C(=O)Nc3cccc(C(=O)O)c3)c(CCC34CC5CC(CC(C5)C3)C4)[nH]2)CCCCC1 | –
30 | 8320 | 661 | Cc1ccccc1-c1nc(C(=O)Nc2cccc(C(=O)O)c2)c(CCC(C)C)[nH]1 | Kb [7]: 26.3 nM
31 | 13.5 | 562 | O=C(O)c1cccc(NC(=O)c2nc(C3CCCCC3)[nH]c2COC23CC4CC(CC(C4)C2)C3)c1 | logD [4]: 2.73; IC50 [5]: 19.5 nM; inhibition [8]: 76%
32 | 316 | 1320 | O=C(O)c1cccc(NC(=O)c2[nH]c(-c3ccccc3)nc2CCC23CC4CC(CC(C4)C2)C3)c1 | –
33 | – | 398 | Cc1ccccc1-c1nc(C(=O)Nc2cccc(CC(=O)O)c2)c(CCC23CC4CC(CC(C4)C2)C3)[nH]1 | pA2 [6]: inactive
34 | 13.8 | 537 | Cc1cc(C)c(-c2nc(C(=O)Nc3cccc(C(=O)O)c3)c(COC34CC5CC(CC(C5)C3)C4)[nH]2)c(C)c1 | logD [4]: 3.02; IC50 [5]: 63.1 nM; inhibition [8]: 61%
35 | 6.92 | 302 | Cc1ccccc1-c1nc(C(=O)Nc2cccc(CCC(=O)O)c2)c(CCC23CC4CC(CC(C4)C2)C3)[nH]1 | –
36 | – | 3020 | O=C(O)c1cccc(NC(=O)c2cc(-c3ccc4ccccc4c3)[nH]c2CC2CCCCCC2)c1 | pA2 [6]: inactive
